Bioassay records (PubChem BioAssay)
MT1-MMP txn act = MT1-MMP promoter transcription activation; HT1080 MT1-MMP promoter luciferase reporter, luminescence, overnight; active compounds read high; activation factor at 10 µM; hit rate 0.16% among 86,000; AID 750;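 active = activation factor of at least 2 for MT1-MMP transcription at 10 µM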
SF-1 act = SF-1 (human) activation; hit rate 1.9% among 65,000; CHO-K1 Gal4-SF-1 LBD luciferase reporter; % increase over DMSO SF-1-specific signal; activation, % at 10 µM; AID 522;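 active = activation above the mean activation of all tested compounds plus 3 SD, cut at about 50% in these data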
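System: CHO-K1 cells with Gal4–hSF-1 LBD chimera plus Gal4-driven luciferase; quantity: 4,000 CHO-K1 cells per well; compound: one dose, 10 µM compound, 1% DMSO; times: 20 h compound treatment, 37 °C; measured by: SteadyLite luciferase luminescence; read-out: percent activation versus DMSO; benchmarks: DMSO and mock-transfected background; replicates: one test per compound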
AP ELISA ortho = orthogonal test for alternative complement pathway inhibitors | Human serum alternative complement pathway, LPS-coated ELISA, C3 deposition; tested in compound mixtures | hit rate 0.08% among 62,000 | inhibition, % at 5 µM;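 active = inhibition above 30% in each of the two pooled mixtures holding the compound, so the lower value exceeds 30%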;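 note: 0% = serum in Mg-EGTA without compound and 100% = EDTA serum blank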
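Medium: diluted human serum in Mg2+-EGTA GVB++. Assay system: human serum complement alternative pathway, C3 deposition onto LPS. Also added: Plate-bound LPS. Technique: Anti-C3 ELISA, OD 450 nm. Measure: percent inhibition. Incubation: 1 h at 37 °C. Dosing: 5 µM each compound, pools of ten, 50 µM per pool.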
E coli RNAP = Escherichia coli RNA polymerase inhibition; hit rate 0.2% among 62,000; E. coli RNA polymerase, fluorescence transcription assay; P0A8V2; inhibition, %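 (tested at 10 µM)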; in the data active = inhibition above about 20%;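 note: 0% = enzyme without compound and 100% = no enzyme blank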
TNAP act mid DEA = activators of human TNAP at intermediate phosphate acceptor | 64,000 tested, under 10 active | P05186 | activation factor at 20 µM | purified TNAP, CDP-star luminescence, 100 mM DEA, 30 min; active compounds read high; scale: 0 levamisole-inhibited, 1 vehicle-only enzyme;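 active = activation factor of at least 2 at 20 µM, relative to controls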
RORA act = activators of human nuclear receptor RORA | P35398 | CHO-K1 Gal4-RORA LBD luciferase reporter, luminescence; percent increase over mock-subtracted basal signal | activation, % at 10 µM | hit rate 1.5% among 65,000;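 active = activation above the mean of all tested compounds plus 3 SD, cut at about 49% in these data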;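 note: 0% = DMSO-treated RORA cells and 100% = added signal equal to DMSO minus mock-transfected cells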
Target sequence (P35398 whole entry, looked up, the tested form may be a part): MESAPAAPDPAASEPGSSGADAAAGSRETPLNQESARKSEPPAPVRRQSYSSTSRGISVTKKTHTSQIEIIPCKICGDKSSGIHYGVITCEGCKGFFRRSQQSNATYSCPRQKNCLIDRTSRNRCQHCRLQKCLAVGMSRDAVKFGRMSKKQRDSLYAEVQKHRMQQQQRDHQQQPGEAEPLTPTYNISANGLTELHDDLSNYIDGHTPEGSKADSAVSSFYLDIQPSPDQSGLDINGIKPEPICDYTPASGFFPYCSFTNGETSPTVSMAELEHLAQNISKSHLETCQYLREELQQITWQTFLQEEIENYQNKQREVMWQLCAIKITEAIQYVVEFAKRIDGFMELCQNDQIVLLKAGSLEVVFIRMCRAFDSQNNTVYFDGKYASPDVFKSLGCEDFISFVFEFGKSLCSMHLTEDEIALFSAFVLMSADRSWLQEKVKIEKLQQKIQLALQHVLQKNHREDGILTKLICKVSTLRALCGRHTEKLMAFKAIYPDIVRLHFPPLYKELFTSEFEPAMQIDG
An asterisk follows results filed as active; nt = not tested or not shown. Only some compounds are listed: those with a hit (about 2.2% of all), similar ones and a draw of the others.

SMILES	MT1-MMP txn act	SF-1 act	AP ELISA ortho	E coli RNAP	TNAP act mid DEA	RORA act
N#CCCn1cc(/C=N/O)c(-c2ccc(Cl)cc2)n1	1.1	nt	nt	nt	nt	nt
CCCCNC(=O)C(c1ccc(OCC(=O)OC)c(C(=O)OC)c1)N(CCc1c[nH]c2ccccc12)C(=O)CCCCCN1C(=O)NC(c2ccc(-c3ccccc3)cc2)C(C(=O)OCc2ccccc2)=C1C (stereo not drawn)	1	nt	nt	nt	nt	nt
CCOC(=O)c1ccccc1NC(=O)CSc1nnnn1C1CCCCC1	1	5	7	4	0.9	54*
CCN(CC)c1ccc(C(=O)Nc2cccc(F)c2)cc1	0.6	54*	2	12	0.9	42
Cc1ccccc1OCc1nc(-c2ccc(NC(=O)c3ccco3)cc2)no1	1.2	28	11	5	0.9	58*
CN(C)S(=O)(=O)N1CCN(C(=O)c2cccs2)CC1	1.1	nt	nt	nt	nt	nt
CCN(CC)S(=O)(=O)c1cccc(C(=O)Nc2ccc(Cl)cn2)c1	1.3	27	6	5	0.9	10
CCOc1cccc(NC(=O)C2CC(=O)NC(=Nc3ccccc3)S2)c1 (stereo not drawn)	1.1	9	4	8	0.9	-11
CCOC(=O)C1CCCN(S(=O)(=O)c2ccc(OC)cc2)C1 (stereo not drawn)	1.1	nt	nt	nt	nt	nt
CCOc1ccc(N(CC(=O)Nc2ccc(OC)cc2)S(C)(=O)=O)cc1	1.7	36	-11	7	0.9	61*
COc1ccc(C(=O)CN2C(=O)c3ccccc3C2=O)c(OC)c1C	1	-2	18	2	0.9	-2
CCOC(=O)c1sc(-c2ccccc2)cc1N	1.5	52*	3	8	0.9	49*
Cc1ccc(C2=NN3C(C2)c2ccccc2OC32C(=O)Nc3ccccc32)cc1 (stereo not drawn)	2*	nt	nt	nt	nt	nt
CCN1CCN(CCC(=O)Nc2ccccc2OC)CC1	1.1	-2	6	7	0.9	-12
O=C(OCC(=O)c1cccs1)c1ccc(NC(=O)c2ccco2)cc1	1.2	17	3	4	0.9	-15
Nc1c(-c2ccc(Cl)cc2)nnn1-c1ccccc1	1.7	61*	17	12	0.9	87*
Cc1ncoc1C(=O)Nc1cccc(Cl)c1	1.6	46	-1	6	0.9	33
Cc1ccccc1OCc1nc(-c2ccc(NC(=O)c3ccc4c(c3)OCO4)cc2)no1	1.3	20	15	5	0.9	2
O=C1N(CCCCN2C(=O)C3(OCCO3)c3ccccc32)c2ccccc2C12OCCO2	1.3	4	10	2	0.8	3
Cc1ccc(C)c(S(=O)(=O)Nc2ccc3scnc3c2)c1	1.1	26	6	4	0.9	20
CCOc1ccc(CCNC(=O)C2CCC(=O)N2C2CCCCC2)cc1OCC (stereo not drawn)	1.3	-4	10	6	1	0
CCc1nnc(NC(=O)C2COc3ccccc3O2)s1 (stereo not drawn)	1.1	nt	nt	nt	nt	nt
O=C1CC(c2ccc(F)c(Br)c2)C2=C(CCCC2=O)N1 (stereo not drawn)	2.3*	-3	4	3	0.9	-14
CCOc1ccc(C(=O)Nc2ccc3c(c2)OCCO3)cc1OC	1.5	56*	-12	-8	1	34
CCCCOC(=O)c1ccc(NC(=O)C2CCCO2)cc1 (stereo not drawn)	1.6	30	18	-4	1	39
SMILES	MT1-MMP txn act	SF-1 act	AP ELISA ortho	E coli RNAP	TNAP act mid DEA	RORA act
Cc1ccc(C(=O)/C=C/Nc2cccc(O)c2)cc1	0.1	18	-2	7	0.9	-14
CCSc1nnc(NC(=O)c2cc(C)oc2C)s1	1.4	76*	12	3	0.9	60*
O=C(NC1CCCCC1)C1CC=CCC1C(=O)OCC(Cl)=C(Cl)Cl (stereo not drawn)	1.2	nt	nt	nt	nt	nt
Fc1ccccc1CSc1nnc(-c2ccccc2)o1	0.9	58*	20	2	0.9	41
O=C(c1cnn(-c2nc3ccccc3s2)c1)c1ccccc1O	1.2	36	3	-1	1	52*
CNC1=C(Br)C(=O)c2ccncc2C1=O	1	nt	nt	nt	nt	nt
Cc1cnc(NC(=O)c2ccco2)s1	1.6	53*	16	6	1	71*
COC(=O)c1cc(NC(=O)C2CCCN(S(=O)(=O)c3c(C)n[nH]c3C)C2)cc(C(=O)OC)c1 (stereo not drawn)	1.1	nt	nt	nt	nt	nt
O=C1c2ccccc2S(=O)(=O)N1CC1CC(c2ccccc2)=NO1 (stereo not drawn)	1.8	30	11	nt	0.9	49*
O=C(NCc1ccc2c(c1)OCO2)c1c[nH]c2ccc(S(=O)(=O)N3CCOCC3)cc2c1=O	1.1	-8	23	0	1	-15
Nc1c(C(=O)Nc2ccc(Cl)cc2)oc2ccccc12	1.7	106*	19	-6	0.9	74*
O=C(Nc1ccc2c(c1)OCCO2)c1ccccc1F	0.6	2	7	-3	0.9	-30
CCCn1c(SCC(=O)Nc2nc3c(s2)CCCC3)nc2c1c(=O)n(C)c(=O)n2C	1.3	-8	-9	55*	0.9	-11
Cc1c(C(=O)N2CCN(c3ccc(F)cc3)CC2)sc2nc(-c3ccccc3)cn12	1	2	8	8	1	18
CCOC(=O)c1ccc(NC(=O)C2CCCO2)cc1 (stereo not drawn)	1.5	64*	18	0	0.9	12
COc1cc(C(=O)Nc2ccc(N(C)C)cc2)cc(OC)c1OC	1.6	62*	2	8	0.8	84*
COc1ccc(S(=O)(=O)Cc2ccc(C(=O)N3CCN(c4cccc(C)c4)C(C)C3)o2)cc1 (stereo not drawn)	0.5	28	6	1	0.9	55*
O=C(CSc1nnc(-c2ccco2)o1)NC1CCCCC1	nt	nt	28	0	0.9	nt
Cc1ccc(C)c(-c2nnc(OCC(=O)Nc3cc(C)on3)c3ccccc23)c1	1.1	8	-15	3	0.9	-4
COc1ccc2nc(-c3ccccc3)[nH]c2c1	0.5	5	-32	2	1	0
C/C(N)=C(/C#N)C(=O)CSc1nc2ccc(C)cc2[nH]1	1.2	77*	1	7	0.9	26
O=C1N(CCCN2C(=O)C3(OCCO3)c3ccccc32)c2ccccc2C12OCCO2	1.1	-15	6	nt	1	53*
CN(Cc1cc(=O)[nH]c2ccccc12)C(=O)c1ccccc1	2.2*	-8	21	nt	0.9	15
O=C(c1ccc2c(c1)OCO2)N1CCc2ccccc2C1	1.8	44	14	5	0.8	66*
Cc1noc(C)c1CSc1nc2ccccc2c(=O)n1-c1ccc(Cl)cc1	1.2	nt	nt	nt	nt	nt
CC(=O)c1ccc(Nc2ncnc3c2oc2ccccc23)cc1	1.3	89*	2	12	0.9	23
CCOC(=O)c1cc(-c2ccccc2)sc1N	1.6	31	11	2	0.9	28
CCC(=O)N1CCN(c2ccc(Cl)cc2NC(=O)Cc2ccc(Cl)cc2)CC1	1.1	nt	nt	nt	nt	nt
